Assay type in all cases: functional, cell-based
In one experiment the test system is MGC-803. Briefly: Antitumor activity against human MGC-803 cells assessed as inhibition of cell proliferation incubated for 72 hrs by MTT assay. As to conditions: MGC-803, 72 h. A general note: Formazan colour is commonly taken as a measure of viable cells.
In a further experiment the test system is Hep 3B2. Briefly: Antitumor activity against human Hep3B cells assessed as inhibition of cell proliferation incubated for 72 hrs by MTT assay. An outline of the steps:
(§1)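 Cells were exposed to a range of compound concentrations for 72 h at 37 °C. Proliferation was read by MTT assay, and IC50 values are reported.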

A further experiment relates to Bel-7402. Briefly: Antitumor activity against human Bel-7402 cells assessed as inhibition of cell proliferation incubated for 72 hrs by MTT assay. As to conditions: Bel-7402, 72 h. In a few lines:
as §1

A further experiment concerns HCT-116. Briefly: Antitumor activity against human HCT-116 cells assessed as inhibition of cell proliferation incubated for 72 hrs by MTT assay. The note with it: HCT-116, 72 h. In a few lines: as §1

pIC50: −log10 of the molar value. Bounds are passed on as bounds.

By pIC50 is commonly meant the negative decadic logarithm of the IC50, by convention in mol/L. On to `CN(C)CCn1cc(-c2ccn3c(-c4ccc(C(N)=O)c(OCc5cccc(F)c5)c4)cnc3c2)cn1`, for which the negative logarithm of the IC50 (pIC50) in the experiment on MGC-803 was 6.19; in the experiment with Hep 3B2, 5.97; with Bel-7402, 5.20; in the experiment on HCT-116, 6.15.

On to `COC(=O)c1sc(-c2cnc3cc(-c4cnn(CCN5CCCC5)c4)ccn23)cc1OC(C)c1ccccc1C(F)(F)F` (stereo not given), for which the negative logarithm of the IC50 (pIC50) in the experiment with MGC-803 was 5.69.

Regarding `COC(=O)c1sc(-c2cnc3cc(-c4cnn(C)c4)ccn23)cc1OC(C)c1cccc(F)c1` (stereo not given), the pIC50 in the experiment on MGC-803 is less than 4.52.

As to `COC(=O)c1sc(-c2cnc3cc(-c4cnn(CCN5CCCCC5)c4)ccn23)cc1OC(C)c1ccccc1C(F)(F)F` (stereo not given), the pIC50 in the experiment on MGC-803 was 5.13.

Turning to `COC(=O)c1sc(-c2cnc3cc(-c4cnn(C)c4)ccn23)cc1OC(C)c1ccccc1` (stereo not given), the negative-log IC50 (pIC50) in the experiment with MGC-803 was 5.04.

On to `CC(Oc1cc(-c2cnc3cc(-c4cnn(C)c4)ccn23)sc1C(N)=O)c1ccccc1` (stereo not given), for which the negative-log IC50 (pIC50) in the experiment on MGC-803 was 5.53.

On to `CC(Oc1cc(-c2cnc3cc(-c4cnn(CCN5CCOCC5)c4)ccn23)sc1C(N)=O)c1ccccc1C(F)(F)F` (stereo not given), for which the negative logarithm of the IC50 (pIC50) in the experiment with MGC-803 was 7.36; in the experiment with Hep 3B2, 5.90; with Bel-7402 it was 5.36; with HCT-116, 6.44.

For `COC(=O)c1sc(-c2cnc3cc(-c4cnn(CCN5CCOCC5)c4)ccn23)cc1OC(C)c1ccccc1C(F)(F)F` (stereo not given), the pIC50 in the experiment with MGC-803 is 5.23.

Take `COC(=O)c1sc(-c2cnc3cc(-c4cnn(C)c4)ccn23)cc1OC(C)c1ccccc1C(F)(F)F` (stereo not given): the pIC50 in the experiment with MGC-803 is 5.41.

For `COC(=O)c1sc(-c2cnc3cc(-c4cnn(CCN(C)C)c4)ccn23)cc1OC(C)c1cccc(F)c1` (stereo not given), in the experiment on MGC-803, the negative logarithm of the IC50 (pIC50) was 5.80.

With `CC(Oc1cc(-c2cnc3cc(-c4cnn(CCN(C)C)c4)ccn23)sc1C(N)=O)c1ccccc1` (stereo not given), in the experiment on MGC-803, the pIC50 was 5.71.

For the molecule `CC(Oc1cc(-c2cnc3cc(-c4cnn(CCCN5CCN(C)CC5)c4)ccn23)sc1C(N)=O)c1ccccc1C(F)(F)F` (stereo not given), the pIC50 with MGC-803 was 7.27; with Hep 3B2, 5.93; in the experiment with Bel-7402, 5.22; in the experiment on HCT-116, 6.34.

As for `CC(Oc1cc(-c2cnc3cc(-c4cnn(C5CCN(C(=O)OC(C)(C)C)CC5)c4)ccn23)sc1C(N)=O)c1ccccc1C(F)(F)F` (stereo not given), in the experiment with MGC-803, the negative logarithm of the IC50 (pIC50) was 5.74.

With `COC(=O)c1sc(-c2cnc3cc(-c4cnn(C)c4)ccn23)cc1OC(C)c1cccc(C(F)(F)F)c1` (stereo not given), in the experiment on MGC-803, the pIC50 was 4.76.

On to `COC(=O)c1sc(-c2cnc3cc(-c4cnn(C5CCN(C(=O)OC(C)(C)C)C5)c4)ccn23)cc1OC(C)c1ccccc1C(F)(F)F` (stereo not given), for which, in the experiment on MGC-803, the pIC50 is 4.69.

Turning to `COC(=O)c1sc(-c2cnc3cc(-c4cnn(C5CCN(C(=O)OC(C)(C)C)CC5)c4)ccn23)cc1OC(C)c1ccccc1C(F)(F)F` (stereo not given), the negative logarithm of the IC50 (pIC50) with MGC-803 is 4.69.

For `COC(=O)c1sc(-c2cnc3cc(-c4cnn(CCN(C)C)c4)ccn23)cc1OC(C)c1cccc(C(F)(F)F)c1` (stereo not given), in the experiment with MGC-803, the pIC50 was 5.33.

As for `CC(Oc1cc(-c2cnc3cc(-c4cnn(CCN5CCCC5)c4)ccn23)sc1C(N)=O)c1ccccc1C(F)(F)F` (stereo not given), the pIC50 in the experiment on MGC-803 was 5.08.

For `COC(=O)c1sc(-c2cnc3cc(-c4cnn(CCN(C)C)c4)ccn23)cc1OC(C)c1ccccc1F` (stereo not given), in the experiment with MGC-803, the pIC50 was 5.61.

With `CC(Oc1cc(-c2cnc3cc(-c4cnn(CCN(C)C)c4)ccn23)sc1C(N)=O)c1cccc(F)c1` (stereo not given), in the experiment with MGC-803, the pIC50 is 5.22.

As for `CC(Oc1cc(-c2cnc3cc(-c4cnn(CCN(C)C)c4)ccn23)sc1C(N)=O)c1ccccc1F` (stereo not given), the negative-log IC50 (pIC50) in the experiment with MGC-803 was 5.54.

As for `CC(Oc1cc(-c2cnc3cc(-c4cnn(CCN5CCCCC5)c4)ccn23)sc1C(N)=O)c1ccccc1C(F)(F)F` (stereo not given), the negative-log IC50 (pIC50) with MGC-803 was 5.06.

Turning to `COC(=O)c1sc(-c2cnc3cc(-c4cnn(CCCN5CCN(C)CC5)c4)ccn23)cc1OC(C)c1ccccc1C(F)(F)F` (stereo not given), the pIC50 in the experiment with MGC-803 is 5.42.

As for `COC(=O)c1sc(-c2cnc3cc(-c4cnn(CCN(C)C)c4)ccn23)cc1OC(C)c1ccccc1C(F)(F)F` (stereo not given), the negative logarithm of the IC50 (pIC50) with MGC-803 was 6.49.

As to `COC(=O)c1sc(-c2cnc3cc(-c4cnn(C)c4)ccn23)cc1OC(C)c1ccccc1F` (stereo not given), the negative logarithm of the IC50 (pIC50) in the experiment with MGC-803 is 4.95.

`CC(Oc1cc(-c2cnc3cc(-c4cnn(C)c4)ccn23)sc1C(N)=O)c1cccc(C(F)(F)F)c1` (stereo not given): in the experiment with MGC-803, the negative logarithm of the IC50 (pIC50) is 5.46.

In the case of `CC(Oc1cc(-c2cnc3cc(-c4cnn(C)c4)ccn23)sc1C(N)=O)c1cccc(F)c1` (stereo not given), the negative-log IC50 (pIC50) with MGC-803 was 4.78.

As for `COC(=O)c1sc(-c2cnc3cc(-c4cnn(CC5CN(C(=O)OC(C)(C)C)C5)c4)ccn23)cc1OC(C)c1ccccc1C(F)(F)F` (stereo not given), in the experiment with MGC-803, the negative logarithm of the IC50 (pIC50) is 4.71.

For the molecule `CC(Oc1cc(-c2cnc3cc(-c4cnn(C)c4)ccn23)sc1C(N)=O)c1ccccc1F` (stereo not given), in the experiment on MGC-803, the pIC50 is 5.45.

Take `CC(Oc1cc(-c2cnc3cc(-c4cnn(CCN(C)C)c4)ccn23)sc1C(N)=O)c1cccc(C(F)(F)F)c1` (stereo not given): the negative-log IC50 (pIC50) with MGC-803 is 5.17.

Regarding `CC(Oc1cc(-c2cnc3cc(-c4cnn(CC5CN(C(=O)OC(C)(C)C)C5)c4)ccn23)sc1C(N)=O)c1ccccc1C(F)(F)F` (stereo not given), the negative-log IC50 (pIC50) in the experiment with MGC-803 was 7.42; in the experiment on Hep 3B2 it was 5.90; in the experiment on Bel-7402, 4.98; with HCT-116, 6.32.

As to `COC(=O)c1sc(-c2cnc3cc(-c4cnn(CCN(C)C)c4)ccn23)cc1OC(C)c1ccccc1` (stereo not given), in the experiment with MGC-803, the pIC50 was 5.89.

With `CC(Oc1cc(-c2cnc3cc(-c4cnn(C5CCN(C(=O)OC(C)(C)C)C5)c4)ccn23)sc1C(N)=O)c1ccccc1C(F)(F)F` (stereo not given), the negative logarithm of the IC50 (pIC50) in the experiment on MGC-803 was 6.26.

These data come from ChEMBL document CHEMBL5244264, “Design, synthesis, and structure activity relationship (SAR) studies of novel imidazo[1,2-a] pyridine derivatives as Nek2 inhibitors” (Bioorg Med Chem, 2020).
